Source: ChEMBL document CHEMBL2390901, “Synthesis and biological evaluation of N-(4-hydroxy-3-mercaptonaphthalen-1-yl)amides as inhibitors of angiogenesis and tumor growth” (Eur J Med Chem, 2013)
pIC50: −log10 of the molar value. The source made the active and inactive calls. The calls are words filed in the database; no cut-off is given here.

Legend:
PC-3 = assay: Antiproliferative activity against human PC3 cells after 48 hrs by MTT assay; format: functional, cell-based; conditions: PC-3, 48 h
How it was run: (§1)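 Cells kept in RPMI 1640 with 10 % FBS at 37 °C, 5 % CO2. Seeded 5,000/well, allowed 4 h, then exposed to serial dilutions for 48 h. MTT added for the last 4 h; formazan dissolved in DMSO, absorbance at 570 nm.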

K562 = assay: Antiproliferative activity against human K562 cells after 48 hrs by MTT assay; format: functional, cell-based; conditions: K562, 48 h; how it was run: as §1
MDA-MB-231 = assay: Antiproliferative activity against human MDA-MB-231 cells after 48 hrs by MTT assay; format: functional, cell-based; conditions: MDA-MB-231, 48 h; how it was run: as §1
A549 = assay: Antiproliferative activity against human A549 cells after 48 hrs by MTT assay; format: functional, cell-based; conditions: A549, 48 h; how it was run: as §1
HCT-116 = assay: Antiproliferative activity against human HCT116 cells after 48 hrs by MTT assay; format: functional, cell-based; conditions: HCT-116, 48 h; how it was run: as §1
MCF7 = assay: Antiproliferative activity against human MCF7 cells after 48 hrs by MTT assay; format: functional, cell-based; conditions: MCF7, 48 h; how it was run: as §1
HUVEC [1] = assay: Antiproliferative activity against human HUVEC cells after 48 hrs by MTT assay; format: functional, cell-based; how it was run: as §1
[2] = target: RAC-alpha serine/threonine-protein kinase (Homo sapiens) (UniProt P31749); assay: Inhibition of AKT1 (unknown origin) at 10 uM after 30 mins by fluorescence assay
RAC-alpha serine/threonine-protein kinase (Homo sapiens), sequence (P31749 whole entry): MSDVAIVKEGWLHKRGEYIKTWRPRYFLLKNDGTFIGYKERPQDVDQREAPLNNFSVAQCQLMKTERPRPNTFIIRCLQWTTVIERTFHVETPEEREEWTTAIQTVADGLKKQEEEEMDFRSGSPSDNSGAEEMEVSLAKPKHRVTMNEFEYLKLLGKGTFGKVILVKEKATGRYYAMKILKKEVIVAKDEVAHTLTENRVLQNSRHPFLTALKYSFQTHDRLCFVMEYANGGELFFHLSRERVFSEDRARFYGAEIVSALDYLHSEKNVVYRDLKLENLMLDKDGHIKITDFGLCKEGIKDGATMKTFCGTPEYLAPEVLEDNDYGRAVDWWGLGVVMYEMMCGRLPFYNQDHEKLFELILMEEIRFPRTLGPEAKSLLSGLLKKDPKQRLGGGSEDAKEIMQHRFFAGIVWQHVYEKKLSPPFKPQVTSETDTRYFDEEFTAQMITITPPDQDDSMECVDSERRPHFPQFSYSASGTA
How it was run: (§2)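 Single 10 μM test. Enzyme preincubated with compound in Hepes/Tris pH 7.4, EGTA/Tris, MgCl2, DTT, 0.008 % Tween 20. Substrate peptide and ATP added; 30 min at room temperature. Stopped with EDTA; europium-labelled anti-phospho PT66 antibody added, TR-FRET read after 60 min. Percent inhibition versus control enzyme activity; no-enzyme basal control; duplicate.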

HUVEC [3] = assay: Antiangiogenic activity in HUVEC assessed as inhibition of tube formation at 50 uM after 6 hrs by matrigel assay; format: functional; conditions: Homo sapiens
How it was run: (§3)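 HUVECs seeded at 40,000 cells/well on Matrigel (gelled 30 min, 37 °C) in M199 with 5 % FBS plus compound or vehicle (0.5 % DMSO); 6 h at 37 °C, 5 % CO2. Tubes photographed by phase-contrast (×200); tube area measured as pixels and compared with vehicle. Mean ± SD of three independent experiments.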

Aorta [4] = assay: Antiangiogenic activity in Sprague-Dawley rat aortic rings assessed as inhibition of microvessel outgrowth at 1 uM after 6 days by matrigel assay; format: functional; conditions: 144 h
How it was run: (§4)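 Aortas from 8–10-week-old male Sprague Dawley rats cleaned of fibroadipose tissue, cut into 1-mm rings, embedded between two Matrigel layers. Compound or vehicle (0.5 % DMSO) added every other day for 6 days; imaged day 7 (×200). Sprouting area quantified as pixels versus vehicle; mean ± SD, three independent experiments.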

Aorta [5] = assay: Antiangiogenic activity in Sprague-Dawley rat aortic rings assessed as reduction of microvessel outgrowth after 6 days by matrigel assay; format: functional, tissue-based; how it was run: as §4
Aorta [6] = assay: Antiangiogenic activity in Sprague-Dawley rat aortic rings assessed as inhibition of microvessel outgrowth at 50 uM after 6 days by matrigel assay; format: functional; conditions: for inhibition at 50 µM: 144 h; how it was run: as §4
[7] = target: ALK tyrosine kinase receptor (Homo sapiens) (UniProt Q9UM73); assay: Inhibition of ALK (unknown origin) at 10 uM after 30 mins by fluorescence assay; how it was run: as §2
ALK tyrosine kinase receptor (Homo sapiens), sequence (Q9UM73 19-1620 limits assumed): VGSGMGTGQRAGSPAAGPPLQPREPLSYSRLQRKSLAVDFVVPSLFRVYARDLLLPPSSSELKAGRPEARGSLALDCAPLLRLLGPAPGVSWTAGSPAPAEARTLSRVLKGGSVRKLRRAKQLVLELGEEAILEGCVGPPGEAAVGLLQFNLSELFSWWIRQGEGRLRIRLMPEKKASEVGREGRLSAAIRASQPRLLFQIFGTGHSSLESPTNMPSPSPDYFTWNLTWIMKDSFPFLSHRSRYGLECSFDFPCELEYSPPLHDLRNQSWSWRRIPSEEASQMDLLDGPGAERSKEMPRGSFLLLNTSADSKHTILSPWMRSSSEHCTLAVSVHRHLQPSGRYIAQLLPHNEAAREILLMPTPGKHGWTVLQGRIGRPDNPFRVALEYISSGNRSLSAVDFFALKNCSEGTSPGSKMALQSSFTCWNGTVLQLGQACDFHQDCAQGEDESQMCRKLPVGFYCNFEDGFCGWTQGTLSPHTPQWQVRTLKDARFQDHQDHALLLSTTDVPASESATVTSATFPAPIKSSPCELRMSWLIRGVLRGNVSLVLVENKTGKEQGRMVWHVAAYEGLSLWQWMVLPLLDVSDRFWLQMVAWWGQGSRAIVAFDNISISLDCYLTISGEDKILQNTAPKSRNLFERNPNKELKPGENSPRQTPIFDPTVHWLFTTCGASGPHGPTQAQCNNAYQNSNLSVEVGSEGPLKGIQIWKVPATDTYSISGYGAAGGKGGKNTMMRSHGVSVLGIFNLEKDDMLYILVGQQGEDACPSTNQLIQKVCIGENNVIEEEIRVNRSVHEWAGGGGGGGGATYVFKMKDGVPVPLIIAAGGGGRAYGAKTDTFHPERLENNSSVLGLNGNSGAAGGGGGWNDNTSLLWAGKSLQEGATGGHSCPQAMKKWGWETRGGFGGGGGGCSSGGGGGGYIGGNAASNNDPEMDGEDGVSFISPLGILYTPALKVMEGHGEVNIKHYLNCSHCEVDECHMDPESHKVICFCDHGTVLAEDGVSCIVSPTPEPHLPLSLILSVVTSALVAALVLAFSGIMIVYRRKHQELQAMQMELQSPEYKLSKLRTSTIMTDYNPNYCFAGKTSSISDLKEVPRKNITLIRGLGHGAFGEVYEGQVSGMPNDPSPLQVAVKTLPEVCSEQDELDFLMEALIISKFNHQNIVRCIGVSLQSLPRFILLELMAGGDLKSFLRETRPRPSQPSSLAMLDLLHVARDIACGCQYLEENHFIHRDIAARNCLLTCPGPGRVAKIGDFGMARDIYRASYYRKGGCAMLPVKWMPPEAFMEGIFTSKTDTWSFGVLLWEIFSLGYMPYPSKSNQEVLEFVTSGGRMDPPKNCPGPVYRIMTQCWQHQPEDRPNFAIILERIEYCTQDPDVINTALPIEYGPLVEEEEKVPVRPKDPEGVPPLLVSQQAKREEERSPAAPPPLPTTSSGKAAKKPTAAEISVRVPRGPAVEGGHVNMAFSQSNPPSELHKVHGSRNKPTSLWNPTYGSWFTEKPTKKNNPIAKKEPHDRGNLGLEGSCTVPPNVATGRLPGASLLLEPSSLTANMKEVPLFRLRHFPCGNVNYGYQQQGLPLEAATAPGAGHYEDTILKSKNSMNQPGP

[8] = target: Vascular endothelial growth factor receptor 2 (Homo sapiens) (UniProt P35968); assay: Inhibition of VEGFR2 (unknown origin) at 10 uM after 30 mins by fluorescence assay
Vascular endothelial growth factor receptor 2 (Homo sapiens), sequence (P35968 whole entry): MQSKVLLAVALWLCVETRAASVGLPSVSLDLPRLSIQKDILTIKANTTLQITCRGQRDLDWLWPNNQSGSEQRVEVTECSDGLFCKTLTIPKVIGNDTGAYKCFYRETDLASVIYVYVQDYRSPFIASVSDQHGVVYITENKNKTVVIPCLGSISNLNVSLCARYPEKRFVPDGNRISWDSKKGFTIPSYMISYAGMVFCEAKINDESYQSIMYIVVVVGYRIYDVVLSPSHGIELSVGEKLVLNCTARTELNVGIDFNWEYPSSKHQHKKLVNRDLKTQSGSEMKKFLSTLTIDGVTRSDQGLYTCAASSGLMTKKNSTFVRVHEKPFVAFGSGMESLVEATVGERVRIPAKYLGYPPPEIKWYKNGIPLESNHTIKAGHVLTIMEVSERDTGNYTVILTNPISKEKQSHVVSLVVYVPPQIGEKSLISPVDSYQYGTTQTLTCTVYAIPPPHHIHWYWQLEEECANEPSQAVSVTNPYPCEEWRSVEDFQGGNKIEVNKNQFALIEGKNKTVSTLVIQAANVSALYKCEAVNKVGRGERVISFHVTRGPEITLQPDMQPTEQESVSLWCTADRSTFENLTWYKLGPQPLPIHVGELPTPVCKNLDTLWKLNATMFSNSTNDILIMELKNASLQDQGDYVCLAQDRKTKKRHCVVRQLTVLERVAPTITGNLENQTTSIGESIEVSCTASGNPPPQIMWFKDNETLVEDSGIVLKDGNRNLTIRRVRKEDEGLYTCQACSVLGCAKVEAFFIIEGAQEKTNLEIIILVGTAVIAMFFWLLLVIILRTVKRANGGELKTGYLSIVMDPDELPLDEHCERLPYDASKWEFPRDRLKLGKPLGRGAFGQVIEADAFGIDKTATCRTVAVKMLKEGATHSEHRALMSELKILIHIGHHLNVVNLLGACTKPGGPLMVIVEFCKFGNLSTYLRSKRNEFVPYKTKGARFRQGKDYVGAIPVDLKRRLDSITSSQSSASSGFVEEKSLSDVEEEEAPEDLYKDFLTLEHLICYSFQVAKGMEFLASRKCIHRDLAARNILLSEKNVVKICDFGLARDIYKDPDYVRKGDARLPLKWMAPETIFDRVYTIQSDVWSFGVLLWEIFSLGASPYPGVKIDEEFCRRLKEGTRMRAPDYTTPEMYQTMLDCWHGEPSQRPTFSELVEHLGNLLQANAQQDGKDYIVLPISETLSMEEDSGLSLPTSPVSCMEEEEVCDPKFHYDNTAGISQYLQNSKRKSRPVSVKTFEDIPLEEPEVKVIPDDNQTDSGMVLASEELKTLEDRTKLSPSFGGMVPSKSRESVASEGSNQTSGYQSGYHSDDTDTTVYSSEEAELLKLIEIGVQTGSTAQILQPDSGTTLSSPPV

[9] = target: Platelet-derived growth factor receptor beta (Homo sapiens) (UniProt P09619); assay: Inhibition of PDGFR-beta (unknown origin) at 10 uM after 30 mins by fluorescence assay
Platelet-derived growth factor receptor beta (Homo sapiens), sequence (P09619 whole entry): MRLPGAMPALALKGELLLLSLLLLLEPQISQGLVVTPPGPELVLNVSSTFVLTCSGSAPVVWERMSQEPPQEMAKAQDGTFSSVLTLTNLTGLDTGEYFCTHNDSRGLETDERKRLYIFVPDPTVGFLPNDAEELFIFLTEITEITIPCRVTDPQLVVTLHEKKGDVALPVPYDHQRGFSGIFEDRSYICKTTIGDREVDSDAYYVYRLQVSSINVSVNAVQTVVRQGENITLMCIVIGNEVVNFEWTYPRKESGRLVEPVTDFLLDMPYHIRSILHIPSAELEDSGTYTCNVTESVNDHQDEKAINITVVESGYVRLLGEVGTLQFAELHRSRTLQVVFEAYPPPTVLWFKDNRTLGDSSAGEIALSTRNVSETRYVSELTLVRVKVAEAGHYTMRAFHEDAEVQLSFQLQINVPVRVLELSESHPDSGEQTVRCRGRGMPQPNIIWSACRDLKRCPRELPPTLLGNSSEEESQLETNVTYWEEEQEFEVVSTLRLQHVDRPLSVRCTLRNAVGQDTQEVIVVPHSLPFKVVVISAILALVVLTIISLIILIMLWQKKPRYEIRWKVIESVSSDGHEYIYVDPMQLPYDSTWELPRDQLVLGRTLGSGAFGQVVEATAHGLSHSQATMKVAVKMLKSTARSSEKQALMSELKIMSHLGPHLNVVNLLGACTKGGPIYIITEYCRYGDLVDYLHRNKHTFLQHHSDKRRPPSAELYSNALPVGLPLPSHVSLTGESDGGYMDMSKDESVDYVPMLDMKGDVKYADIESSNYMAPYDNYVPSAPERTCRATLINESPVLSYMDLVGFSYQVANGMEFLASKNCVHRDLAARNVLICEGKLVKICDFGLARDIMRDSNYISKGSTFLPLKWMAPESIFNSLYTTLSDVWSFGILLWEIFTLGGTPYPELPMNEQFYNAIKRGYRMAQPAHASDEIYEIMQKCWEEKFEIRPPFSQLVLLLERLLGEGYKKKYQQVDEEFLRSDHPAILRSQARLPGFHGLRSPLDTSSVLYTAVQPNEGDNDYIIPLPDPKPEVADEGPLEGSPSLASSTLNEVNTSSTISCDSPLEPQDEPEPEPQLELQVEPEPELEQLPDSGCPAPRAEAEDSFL

HUVEC [10] = assay: Antiangiogenic activity in HUVEC assessed as inhibition of tube formation at 10 uM after 6 hrs by matrigel assay; format: functional; conditions: Homo sapiens; how it was run: as §3

SMILES	pIC50 (PC-3)	pIC50 (K562)	pIC50 (MDA-MB-231)	pIC50 (A549)	pIC50 (HCT-116)	pIC50 (MCF7)	pIC50 (HUVEC [1])	inhibition [2]	inhibition at 50 µM (HUVEC [3])	inhibition at 1 µM (Aorta [4])	Activity (Aorta [5])	inhibition at 50 µM (Aorta [6])	inhibition [7]	inhibition (Aorta [6])	inhibition [8]	inhibition [9]	inhibition at 10 µM (HUVEC [10])	inhibition (HUVEC [10])
CNC(=O)c1cc(Oc2ccc(NC(=O)Nc3ccc(Cl)c(C(F)(F)F)c3)cc2)ccn1 [SORAFENIB]	4.62	4.86	4.84	4.90	5.09	5.13	5.19	–	–	–	–	–	–	–	–	–	–	–
O=C(Nc1cc(Sc2ncnc3nc[nH]c23)c(O)c2ccccc12)c1ccccc1[N+](=O)[O-]	< 4.00	4.43	4.27	< 4.00	4.50	< 4.00	–	50.7%	> 80%	> 70%	Dose-dependent effect	96%	inactive	–	–	–	–	–
O=C(Nc1cc(Sc2ncnc3nc[nH]c23)c(O)c2ccccc12)c1ccc([N+](=O)[O-])cc1	< 4.00	–	< 4.00	–	< 4.00	–	–	–	–	–	–	–	–	Active	–	–	–	–
O=C(Nc1cc(Sc2ncn[nH]2)c(O)c2ccccc12)c1ccc2ccccc2c1	< 4.00	–	4.35	–	< 4.00	–	–	41.6%	–	–	–	–	inactive	Active	–	–	–	–
Cn1nnnc1Sc1cc(NC(=O)c2ccc(Cl)cc2)c2ccccc2c1O	< 4.00	–	< 4.00	–	< 4.00	–	–	13.1%	–	–	–	–	inactive	Active	–	–	–	–
COc1cccc(C(=O)Nc2cc(Sc3ncn[nH]3)c(O)c3ccccc23)c1	4.38	–	< 4.00	–	< 4.00	–	–	19.4%	–	–	–	–	inactive	Active	–	–	–	–
O=C(Nc1cc(Sc2nncs2)c(O)c2ccccc12)c1ccc(Cl)cc1	< 4.00	–	< 4.00	–	< 4.00	–	–	7.5%	> 80%	–	–	–	4.2%	Active	–	–	–	–
Cc1cccc(C(=O)Nc2cc(Sc3ncn[nH]3)c(O)c3ccccc23)c1	4.23	–	< 4.00	–	< 4.00	–	–	20.2%	–	–	–	–	inactive	Active	–	–	–	–
CN[C@@H]1C[C@H]2O[C@@](C)([C@@H]1OC)n1c3ccccc3c3c4c(c5c6ccccc6n2c5c31)C(=O)NC4	–	–	–	–	–	–	–	–	–	–	–	–	97.9%	–	–	–	–	–
O=C(Nc1cc(Sc2ncn[nH]2)c(O)c2ccccc12)c1ccccc1[N+](=O)[O-]	4.28	4.97	4.67	4.39	4.99	5.55	5.27	85.8%	> 80%	91%	Dose-dependent effect	95%	56.8%	–	65.2%	37.9%	83%	–
O=C(Nc1cc(Sc2ncn[nH]2)c(O)c2ccccc12)c1ccc([N+](=O)[O-])cc1	4.27	–	< 4.00	–	< 4.00	–	–	37.3%	> 80%	–	–	–	3.37%	Active	–	–	–	–
O=C(Nc1cc(Sc2ncn[nH]2)c(O)c2ccccc12)c1ccc(Cl)cc1	5.26	4.73	4.59	4.38	4.36	< 4.00	< 4.00	50.1%	65%	–	–	–	inactive	inactive	–	–	–	Active
O=C(Nc1cc(Sc2ncnc3nc[nH]c23)c(O)c2ccccc12)c1ccc(Cl)cc1	4.18	4.77	4.64	4.42	< 4.00	4.84	5.12	21.7%	–	> 70%	Dose-dependent effect	92%	inactive	–	–	–	–	–
COc1ccc(C(=O)Nc2cc(Sc3ncn[nH]3)c(O)c3ccccc23)cc1	< 4.00	–	< 4.00	–	< 4.00	–	–	30.8%	–	–	–	–	inactive	Active	–	–	–	–
O=C(Nc1cc(Sc2ncn[nH]2)c(O)c2ccccc12)c1cccc(Cl)c1	4.07	–	< 4.00	–	< 4.00	–	–	46%	> 80%	–	–	–	inactive	Active	–	–	–	–
O=C(/C=C/c1ccccc1)Nc1cc(Sc2ncn[nH]2)c(O)c2ccccc12	< 4.00	–	< 4.00	–	< 4.00	–	–	26.1%	> 80%	–	–	–	inactive	Active	–	–	–	–
O=C(Nc1cc(Sc2ncn[nH]2)c(O)c2ccccc12)c1cccc([N+](=O)[O-])c1	4.57	–	4.32	–	4.15	–	–	29.3%	–	–	–	–	inactive	Active	–	–	–	–
O=C(/C=C/c1ccc([N+](=O)[O-])cc1)Nc1cc(Sc2ncn[nH]2)c(O)c2ccccc12	< 4.00	–	< 4.00	–	< 4.00	–	–	40.6%	–	–	–	–	inactive	Active	–	–	–	–
COc1ccc(/C=C/C(=O)Nc2cc(Sc3ncn[nH]3)c(O)c3ccccc23)cc1OC	< 4.00	–	4.28	–	< 4.00	–	–	31.6%	–	–	–	–	14.9%	Active	–	–	–	–
O=C(/C=C/c1ccc(Cl)cc1)Nc1cc(Sc2ncn[nH]2)c(O)c2ccccc12	< 4.00	–	< 4.00	–	< 4.00	–	–	31.8%	–	–	–	–	0.7%	Active	–	–	–	–
